Source: ChEMBL document CHEMBL2086314, “Synthesis and anticonvulsant activity of new N-Mannich bases derived from 3-(2-fluorophenyl)- and 3-(2-bromophenyl)-pyrrolidine-2,5-diones. Part II” (Bioorg Med Chem, 2012)
The source made the active and inactive calls. The rule behind the calls is not given here.

Tests used:
Mus musculus [1] = assay: Anticonvulsant activity in CF-1 albino mouse assessed as protection against 6 Hz psychomotor seizure at 100 mg/kg, ip measured after 0.5 hrs; format: functional; conditions: route intraperitoneal
Method in brief: (§1)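 6-Hz psychomotor seizure in male CF-1 mice, compound suspended in 0.5% methylcellulose/water, given ip (100 or 75 mg/kg). Corneal stimulation with 0.2 ms monopolar rectangular pulses at 6 Hz for 3 s, 32 mA, constant-current device. Protected if normal exploratory behaviour resumes within 10 s. Tested 0.25–4 h after dosing; value is mice protected out of four.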

Mus musculus [2] = assay: Anticonvulsant activity in CF-1 albino mouse assessed as protection against 6 Hz psychomotor seizure at 100 mg/kg, ip measured after 0.25 hrs; format: functional; conditions: route intraperitoneal; method in brief: as §1
Mus musculus [3] = assay: Neurotoxicity in CF-1 albino mouse assessed as motor impairment at 300 mg/kg, ip measured after 4 hrs by rotarod test; format: toxicity, organism-based; set-up: dose 300 mg/kg, route intraperitoneal; conditions: in vivo
Method in brief: (§2)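 Rotarod neurotoxicity in male CF-1 mice given ip doses of 30, 100 or 300 mg/kg (0.5% methylcellulose suspension), examined 0.5 and 4 h after dosing. Impairment means failing to hold balance on the rod for 1 min. Value is the minimum dose causing toxicity in half or more of the animals; response comments are recorded.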

Mus musculus [4] = assay: Neurotoxicity in CF-1 albino mouse assessed as myoclonic jerks at 300 mg/kg, ip measured after 0.5 hrs by rotarod test; format: toxicity, organism-based; set-up: dose 300 mg/kg, route intraperitoneal; conditions: in vivo
Mus musculus [5] = assay: Anticonvulsant activity in ip dosed CF-1 albino mouse assessed as protection against subcutaneous pentylenetetrazol-induced seizures measured after 0.5 hrs; format: functional; conditions: read-out: MED
Method in brief: (§3)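 scPTZ test in male CF-1 mice. Compound suspended in 0.5% methylcellulose/water, ip at 30, 100 or 300 mg/kg. Pentylenetetrazole 85 mg/kg (CD97, clonic seizures lasting at least 5 s) given subcutaneously at the test time, read at 0.5 and 4 h. Value is the minimum dose protecting half or more of the animals.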

Mus musculus [6] = assay: Anticonvulsant activity in CF-1 albino mouse assessed as protection against 6 Hz psychomotor seizure at 100 mg/kg, ip measured after 1 hr; format: functional; conditions: route intraperitoneal; method in brief: as §1
Mus musculus [7] = assay: Anticonvulsant activity in CF-1 albino mouse assessed as protection against 6 Hz psychomotor seizure at 100 mg/kg, ip measured after 4 hrs; format: functional; conditions: route intraperitoneal; method in brief: as §1
Mus musculus [8] = assay: Neurotoxicity in CF-1 albino mouse assessed as inability to grasp rotarod at 300 mg/kg, ip measured after 0.5 hrs by rotarod test; format: toxicity, organism-based; set-up: dose 300 mg/kg, route intraperitoneal; conditions: in vivo; method in brief: as §2
Mus musculus [9] = assay: Anticonvulsant activity in ip dosed CF-1 albino mouse assessed as protection from maximal electric shock-induced seizures measured after 0.5 hrs; format: functional; conditions: read-out: MED
Method in brief: (§4)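 Male CF-1 mice dosed ip at 30, 100 or 300 mg/kg, suspension in 0.5% methylcellulose/water. MES: corneal electrodes primed with electrolyte containing anaesthetic, 50 mA, 60 Hz, 0.2 s. Examined 0.5 and 4 h after dosing. Value is the minimum dose protecting half or more of the animals.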

Mus musculus [10] = assay: Anticonvulsant activity in CF-1 albino mouse assessed as protection against 6 Hz psychomotor seizure at 100 mg/kg, ip measured after 2 hrs; format: functional; conditions: route intraperitoneal; method in brief: as §1
Mus musculus [11] = assay: Anticonvulsant activity in CF-1 albino mouse assessed as protection against subcutaneous pentylenetetrazol-induced seizures at 300 mg/kg, ip measured after 4 hrs; format: functional, organism-based; set-up: dose 300 mg/kg; method in brief: as §3
Mus musculus [12] = assay: Neurotoxicity in ip dosed CF-1 albino mouse assessed as motor impairment measured after 0.5 hrs by rotarod test; format: toxicity, organism-based; conditions: in vivo; method in brief: as §2
Mus musculus [13] = assay: Anticonvulsant activity in ip dosed CF-1 albino mouse assessed as protection from maximal electric shock-induced seizures measured after 4 hrs; format: functional; conditions: read-out: MED; method in brief: as §4
Mus musculus [14] = assay: Anticonvulsant activity in CF-1 albino mouse assessed as protection from maximal electric shock-induced seizures at 300 mg/kg, ip measured after 4 hrs; format: functional, organism-based; set-up: dose 300 mg/kg; method in brief: as §4
Mus musculus [15] = assay: Neurotoxicity in CF-1 albino mouse assessed as tonic extension at 300 mg/kg, ip measured after 0.5 hrs by rotarod test; format: toxicity, organism-based; set-up: dose 300 mg/kg, route intraperitoneal; conditions: in vivo; method in brief: as §2
Mus musculus [16] = assay: Anticonvulsant activity in CF-1 albino mouse assessed as protection against subcutaneous pentylenetetrazol-induced seizures at 300 mg/kg, ip measured after 0.5 hrs; format: functional, organism-based; set-up: dose 300 mg/kg; method in brief: as §3
Mus musculus [17] = assay: Anticonvulsant activity in CF-1 albino mouse assessed as protection from maximal electric shock-induced seizures at 300 mg/kg, ip measured after 0.5 hrs; format: functional, organism-based; set-up: dose 300 mg/kg; method in brief: as §4
Mus musculus [18] = assay: Neurotoxicity in CF-1 albino mouse assessed as motor impairment, ip measured after 4 hrs by rotarod test; format: toxicity, organism-based; conditions: in vivo
Mus musculus [19] = assay: Anticonvulsant activity in ip dosed CF-1 albino mouse assessed as protection against subcutaneous pentylenetetrazol-induced seizures measured after 4 hrs; format: functional; conditions: read-out: MED; method in brief: as §3
Mus musculus [20] = assay: Neurotoxicity in CF-1 albino mouse assessed as myoclonic jerks at 100 mg/kg, ip measured after 0.5 hrs by rotarod test; format: toxicity, organism-based; set-up: dose 100 mg/kg, route intraperitoneal; conditions: in vivo
Mus musculus [21] = assay: Neurotoxicity in CF-1 albino mouse assessed as myoclonic jerks at 300 mg/kg, ip measured after 4 hrs by rotarod test; format: toxicity, organism-based; set-up: dose 300 mg/kg, route intraperitoneal; conditions: in vivo
Mus musculus [22] = assay: Anticonvulsant activity in CF-1 albino mouse assessed as protection from maximal electric shock-induced seizures at 100 mg/kg, ip measured after 6 hrs; format: functional, organism-based; set-up: dose 100 mg/kg
Mus musculus [23] = assay: Neurotoxicity in CF-1 albino mouse assessed as motor impairment at 300 mg/kg, ip measured after 0.5 hrs by rotarod test; format: toxicity, organism-based; set-up: dose 300 mg/kg, route intraperitoneal; conditions: in vivo; method in brief: as §2
Rattus norvegicus [24] = assay: Anticonvulsant activity in Sprague-Dawley rat assessed as protection from maximum electric shock-induced seizures at 30 mg/kg, po measured after 0.25 hrs; format: functional
Method in brief: (§5)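 Male Sprague–Dawley rats, four per group, given 30 mg/kg orally as a suspension in 0.5% methylcellulose/water. MES stimulus 150 mA, 60 Hz, 0.2 s via corneal electrodes. Tested at 0.25, 0.5, 1, 2 and 4 h; value is rats protected out of four.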

[25] = Neurotoxicity in ip dosed CF-1 albino mouse assessed as motor impairment by rotarod test; format: toxicity, organism-based; conditions: in vivo
Rattus norvegicus [26] = assay: Anticonvulsant activity in Sprague-Dawley rat assessed as protection from maximum electric shock-induced seizures at 30 mg/kg, po measured after 1 hr; format: functional; method in brief: as §5
Mus musculus [27] = organism: Mus musculus; assay: Protective index, ratio of TD50 for CF-1 albino mouse to ED50 for CF-1 albino mouse assessed as protection from maximum electric shock-induced seizures; format: functional
Method in brief: (§6)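 ED50 and TD50 determined in male CF-1 mice after ip dosing (0.5% methylcellulose suspension) at the previously estimated time of peak effect. MES 50 mA, 60 Hz, 0.2 s. Groups of eight, with doses varied until at least three points fell between 10–90% protection or motor impairment. Regression gives ED50/TD50 with 95% confidence intervals; PI = TD50/ED50.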

Rattus norvegicus [28] = assay: Anticonvulsant activity in Sprague-Dawley rat assessed as protection from maximum electric shock-induced seizures at 30 mg/kg, po measured after 4 hrs; format: functional; method in brief: as §5
Rattus norvegicus [29] = assay: Anticonvulsant activity in Sprague-Dawley rat assessed as protection from maximum electric shock-induced seizures at 30 mg/kg, po measured after 2 hrs; format: functional; method in brief: as §5
Rattus norvegicus [30] = assay: Anticonvulsant activity in Sprague-Dawley rat assessed as protection from maximum electric shock-induced seizures at 30 mg/kg, po measured after 0.5 hrs; format: functional; method in brief: as §5
Mus musculus [31] = assay: Anticonvulsant activity in ip dosed CF-1 albino mouse assessed as protection from maximal electric shock-induced seizures; format: functional; method in brief: as §6
Rattus norvegicus [32] = assay: Neurotoxicity in Sprague-Dawley rat assessed as motor impairment at 30 mg/kg, po by rotarod test; format: toxicity, organism-based; set-up: dose 30 mg/kg, route oral; conditions: in vivo
Method in brief: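 Male Sprague–Dawley rats, four animals, oral 30 mg/kg in 0.5% methylcellulose/water. Motor impairment on the rotarod (failure to keep balance for 1 min) assessed alongside MES at five times from 0.25 to 4 h.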

Mus musculus [33] = assay: Anticonvulsant activity in ip dosed maximal electric shock-induced CF-1 albino mouse assessed as time of peak effect; format: functional; method in brief: as §6

Structure (SMILES)	Activity (Mus musculus [3])	minimal effective dose (Mus musculus [5])	minimal effective dose (Mus musculus [9])	Activity (Mus musculus [11])	MTC (Mus musculus [12])	minimal effective dose (Mus musculus [13])	Activity (Mus musculus [17])	MTC (Mus musculus [18])	minimal effective dose (Mus musculus [19])	Activity (Mus musculus [20])	Activity (Mus musculus [21])	Activity (Rattus norvegicus [24])	Activity (Rattus norvegicus [26])	Activity (Rattus norvegicus [28])	Activity (Rattus norvegicus [29])	Activity (Rattus norvegicus [30])	Activity (Rattus norvegicus [32])	also measured
O=C1CC(c2ccccc2F)C(=O)N1CN1CCN(Cc2ccccc2)CC1 (racemic)	Non-toxic	300 mg/kg	300 mg/kg	inactive	300 mg/kg	300 mg/kg	–	–	–	–	–	–	–	–	–	–	–	Activity (Mus musculus [1]): 25%; Activity (Mus musculus [2]): 0%; Activity (Mus musculus [4]): Toxic; Activity (Mus musculus [6]): 0%; Activity (Mus musculus [7]): 0%; Activity (Mus musculus [8]): Toxic; Activity (Mus musculus [10]): 0%
Cl.O=C1CC(c2ccccc2Br)C(=O)N1CN1CCN(Cc2ccccc2)CC1 (racemic)	Non-toxic	–	–	inactive	300 mg/kg	–	inactive	–	–	–	–	–	–	–	–	–	–	Activity (Mus musculus [14]): inactive; Activity (Mus musculus [15]): Toxic; Activity (Mus musculus [16]): inactive
O=C1CC(c2ccccc2Br)C(=O)N1CN1CCN(c2ncccn2)CC1 (racemic)	–	100 mg/kg	–	–	300 mg/kg	100 mg/kg	inactive	300 mg/kg	300 mg/kg	Toxic	Toxic	–	–	–	–	–	–	Activity (Mus musculus [22]): Active
O=C1CC(c2ccccc2F)C(=O)N1CN1CCN(c2ccc(F)cc2)CC1 (racemic)	–	–	–	–	–	30 mg/kg	inactive	300 mg/kg	–	–	–	0%	0%	50%	25%	0%	Non-toxic	Activity (Mus musculus [23]): Non-toxic; TD50 [25]: 166 mg/kg; Ratio TD50/ED50 (Mus musculus [27]): 1.65; ED50 (Mus musculus [31]): 101 mg/kg; Time (Mus musculus [33]): 4 h
Cl.Cl.O=C1CC(c2ccccc2Br)C(=O)N1CN1CCN(CCO)CC1 (racemic)	Non-toxic	100 mg/kg	100 mg/kg	–	300 mg/kg	100 mg/kg	–	–	300 mg/kg	Toxic	Toxic	25%	0%	25%	0%	25%	Non-toxic	–
